Results published in ChEMBL document CHEMBL3352380, “Development of benzo[d]oxazol-2(3H)-ones derivatives as novel inhibitors of Mycobacterium tuberculosis InhA” (Bioorg Med Chem, 2014).
≈ marks a conversion by molar mass, not a printed value.

The molecules below were run on Mycobacterium tuberculosis (assay: Antimicrobial activity against extensively drug-resistant Mycobacterium tuberculosis XDR-TB after 28 days by two-fold agar dilution method). Details: 672 h.
Assay type: functional
Outline: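 Two-fold serial dilutions in Middlebrook 7H11 agar with OADC supplement, final 50 to 0.78 µg/mL. Inoculum from fresh 7H11/OADC slants, adjusted to 1 mg/mL wet weight in 0.05% Tween 80 saline and diluted 10^-2 (~10^7 cfu/mL), spotted onto drug-containing agar tubes. Incubated at 37 °C; MIC is the lowest concentration inhibiting growth, read at 28 days.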

Row | Structure (SMILES) | MIC
1 | CC[C@@H](CO)NCCN[C@@H](CC)CO [ETHAMBUTOL] | 24.5 µM (≈ 5 µg/mL)
2 | O=C(Cn1c(=O)oc2cc([N+](=O)[O-])ccc21)Nc1ncc([N+](=O)[O-])s1 | 17.1 µM (≈ 6.25 µg/mL)
3 | O=C(Cn1c(=O)oc2ccccc21)Nc1nc2ccccc2s1 | 38.4 µM (≈ 12.5 µg/mL)
4 | O=C(Cn1c(=O)oc2cc(Cl)ccc21)Nc1ncc([N+](=O)[O-])s1 | 17.6 µM (≈ 6.25 µg/mL)
5 | O=C(Cn1c(=O)oc2cc(Cl)ccc21)Nc1nc2ccccc2s1 | 34.7 µM (≈ 12.5 µg/mL)
6 | O=C(Cn1c(=O)oc2cc([N+](=O)[O-])ccc21)Nc1nc2ccc([N+](=O)[O-])cc2s1 | 15 µM (≈ 6.25 µg/mL)
7 | O=C(Cn1c(=O)oc2cc([N+](=O)[O-])ccc21)NCc1cccs1 | 18.8 µM (≈ 6.25 µg/mL)
8 | CO[C@H]1/C=C/O[C@@]2(C)Oc3c(C)c(O)c4c(O)c(c(/C=N/N5CCN(C)CC5)c(O)c4c3C2=O)NC(=O)/C(C)=C\C=C\[C@H](C)[C@H](O)[C@@H](C)[C@@H](O)[C@@H](C)[C@H](OC(C)=O)[C@@H]1C [RIFAMPIN] | 30.4 µM (≈ 25 µg/mL)
9 | NNC(=O)c1ccncc1 [ISONIAZID] | 45.6 µM (≈ 6.25 µg/mL)
10 | O=C(Cn1c(=O)oc2ccccc21)NCc1cccs1 | 21.7 µM (≈ 6.25 µg/mL)
11 | O=C(Cn1c(=O)oc2ccccc21)NCc1ccco1 | 11.5 µM (≈ 3.12 µg/mL)
